Laboratory results taken from ChEMBL document CHEMBL1123522, “Angiotensin converting enzyme inhibitors as antihypertensive agents: 1-[(2-mercaptocycloalkyl)carbonyl]-L-prolines” (J Med Chem, 1986).

How the values were obtained:
[1] = target: T1, Angiotensin-converting enzyme (Rattus norvegicus, UniProt P47820); experiment: Inhibitory activity against Angiotensin I converting enzyme
T1 sequence (P47820 whole entry): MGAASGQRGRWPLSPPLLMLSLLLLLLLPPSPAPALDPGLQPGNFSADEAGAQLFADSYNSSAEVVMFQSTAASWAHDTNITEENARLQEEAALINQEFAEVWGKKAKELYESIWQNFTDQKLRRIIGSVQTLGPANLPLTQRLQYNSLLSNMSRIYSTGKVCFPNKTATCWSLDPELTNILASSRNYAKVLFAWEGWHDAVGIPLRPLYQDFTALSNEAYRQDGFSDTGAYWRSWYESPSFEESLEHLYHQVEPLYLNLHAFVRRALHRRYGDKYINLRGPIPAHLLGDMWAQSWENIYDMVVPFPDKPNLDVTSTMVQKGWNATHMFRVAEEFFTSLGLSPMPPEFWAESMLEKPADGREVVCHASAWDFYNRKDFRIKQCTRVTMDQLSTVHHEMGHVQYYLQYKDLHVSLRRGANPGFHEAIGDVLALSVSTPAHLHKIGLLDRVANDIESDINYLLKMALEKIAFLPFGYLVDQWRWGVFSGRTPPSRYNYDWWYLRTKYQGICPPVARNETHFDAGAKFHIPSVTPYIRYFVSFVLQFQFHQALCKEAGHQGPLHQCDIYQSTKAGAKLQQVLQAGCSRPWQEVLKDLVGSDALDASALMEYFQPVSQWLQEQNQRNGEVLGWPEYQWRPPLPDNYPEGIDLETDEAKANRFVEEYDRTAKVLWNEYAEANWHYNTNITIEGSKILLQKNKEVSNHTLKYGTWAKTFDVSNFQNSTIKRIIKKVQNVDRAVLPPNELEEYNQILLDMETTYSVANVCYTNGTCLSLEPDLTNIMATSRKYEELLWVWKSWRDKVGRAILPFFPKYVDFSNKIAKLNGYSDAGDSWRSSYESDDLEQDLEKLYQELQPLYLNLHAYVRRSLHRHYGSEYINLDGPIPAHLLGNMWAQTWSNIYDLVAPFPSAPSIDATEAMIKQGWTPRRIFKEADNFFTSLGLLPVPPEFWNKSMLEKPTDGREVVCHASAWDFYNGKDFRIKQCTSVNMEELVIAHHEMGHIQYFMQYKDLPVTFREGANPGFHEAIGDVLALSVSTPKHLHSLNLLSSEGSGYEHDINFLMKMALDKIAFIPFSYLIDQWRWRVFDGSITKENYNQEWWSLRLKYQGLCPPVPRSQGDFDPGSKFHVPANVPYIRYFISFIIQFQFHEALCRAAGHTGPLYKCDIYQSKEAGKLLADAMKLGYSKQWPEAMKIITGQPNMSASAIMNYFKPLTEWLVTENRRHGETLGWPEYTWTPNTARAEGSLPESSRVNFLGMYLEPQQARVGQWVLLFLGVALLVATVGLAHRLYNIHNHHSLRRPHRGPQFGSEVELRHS

Canis familiaris [2] = experiment: Compound was evaluated for antihypertensive activity in conscious renal hypertensive dogs at a 30 mg/kg dose given orally; assay type: functional, Canis lupus familiaris; settings: route oral
Summary of the method: (§1)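 Conscious mongrel dogs made hypertensive by bilateral renal artery constriction (Goldblatt). Drug given by gavage in gelatine capsules; systolic pressure fall vs 0 time, observed up to 7 h; Dunnett's t test.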

[3] = target: T2, Angiotensin-converting enzyme (Rattus norvegicus) (UniProt P47820); experiment: Compound was evaluated for ACE inhibitory activity in conscious normotensive rats at a dose 1 mg/kg given intravenously by determining percent reduction in Angiotensin I converting enzyme response; assay type: organism-based; parameters: dose 1 mg/kg
T2 sequence (whole entry): T1 sequence (P47820 whole entry)

Canis familiaris [4] = experiment: Compound was evaluated for antihypertensive activity in conscious renal hypertensive dogs at a 10 mg/kg dose given orally; assay type: functional, Canis lupus familiaris; settings: route oral; summary of the method: as §1
[5] = target: T2, Angiotensin-converting enzyme (Rattus norvegicus); experiment: Compound was evaluated for ACE inhibitory activity in conscious normotensive rats at a dose 10 mg/kg given intravenously by determining percent reduction in Angiotensin I converting enzyme response; assay type: organism-based; parameters: dose 10 mg/kg
[6] = target: T2, Angiotensin-converting enzyme (Rattus norvegicus); experiment: Compound was evaluated for ACE inhibitory activity in conscious normotensive rats at a dose 10 mg/kg given intravenously by determining percent reduction in Angiotensin I converting enzyme; assay type: organism-based; parameters: dose 10 mg/kg

Compound | IC50 [1] [µM] | also measured
CC(C)(C)OC(=O)[C@@H]1CCCN1C(=O)[C@H]1CCC[C@H]1SC(=O)c1ccccc1 | 124 | –
O=C(O)[C@@H]1CCCN1C(=O)[C@@H]1CC[C@H]1S | 1.26 | SBP decrease (Canis familiaris [2]): <10%
O=C(O)[C@@H]1CCCN1C(=O)[C@H]1CC[C@@H]1S | 12.7 | –
CC1(C)CC[C@@H](C(=O)N2CCC[C@H]2C(=O)O)[C@H]1SC(=O)c1ccccc1 | 250 | –
CC(C)(C)OC(=O)[C@@H]1CCCN1C(=O)[C@H]1CC[C@@H]1SC(=O)c1ccccc1 | 250 | –
O=C(S[C@H]1CCC[C@H]1C(=O)N1CCC[C@H]1C(=O)O)c1ccccc1 | 144 | –
CC1(C)CC[C@H](C(=O)N2CCC[C@H]2C(=O)O)[C@H]1S | 250 | –
O=C(O)[C@@H]1CCCN1C(=O)[C@H]1CCC[C@@H]1S | 34.2 | –
O=C(S[C@H]1CC[C@@H]1C(=O)N1CCC[C@H]1C(=O)O)c1ccccc1 | 250 | Reduction [3]: -18%; SBP decrease (Canis familiaris [2]): -19%; SBP decrease (Canis familiaris [4]): <10%; Change in ACE response [5]: -30%
C[C@H](CS)C(=O)N1CCC[C@H]1C(=O)O [CAPTOPRIL] | – | SBP decrease (Canis familiaris [2]): -19%; SBP decrease (Canis familiaris [4]): -15%
CC1(C)CC[C@H](C(=O)N2CCC[C@H]2C(=O)O)[C@H]1SC(=O)c1ccccc1 | 250 | –
O=C(S[C@@H]1CC[C@H]1C(=O)N1CCC[C@H]1C(=O)O)c1ccccc1 | 5.5 | Reduction [3]: -45%; SBP decrease (Canis familiaris [2]): -17%; SBP decrease (Canis familiaris [4]): -15%; Reduction [6]: -60%
O=C(O)[C@@H]1CCCN1C(=O)C1CCCCC1S (some centres not stated) | 11.3 | –
CC(C)(C)OC(=O)[C@@H]1CCCN1C(=O)[C@@H]1CCC[C@H]1SC(=O)c1ccccc1 | 250 | –
CC(C)(C)OC(=O)[C@@H]1CCCN1C(=O)[C@@H]1CCC[C@@H]1SC(=O)c1ccccc1 | 250 | –
CC(C)(C)OC(=O)[C@@H]1CCCN1C(=O)[C@H]1CCC[C@@H]1SC(=O)c1ccccc1 | 250 | –
O=C(S[C@@H]1CCC[C@@H]1C(=O)N1CCC[C@H]1C(=O)O)c1ccccc1 | 250 | –
CC1(C)CC[C@@H](C(=O)N2CCC[C@H]2C(=O)O)[C@@H]1S | 215 | –
O=C(S[C@H]1CCC[C@@H]1C(=O)N1CCC[C@H]1C(=O)O)c1ccccc1 | 144 | –
CC(C)(C)OC(=O)[C@@H]1CCCN1C(=O)[C@H]1CCC(C)(C)[C@@H]1SC(=O)c1ccccc1 | 250 | –
O=C(S[C@@H]1CCC[C@H]1C(=O)N1CCC[C@H]1C(=O)O)c1ccccc1 | 0.58 | SBP decrease (Canis familiaris [2]): -18%; SBP decrease (Canis familiaris [4]): -15%; Change in ACE response [5]: -80%
O=C(O)[C@@H]1CCCN1C(=O)C1CCCC1S (some centres not stated) | 1.64 | –
CC(C)(C)OC(=O)[C@@H]1CCCN1C(=O)[C@@H]1CC[C@H]1SC(=O)c1ccccc1 | 250 | –
CC(C)(C)OC(=O)[C@@H]1CCCN1C(=O)[C@@H]1CCC(C)(C)[C@@H]1SC(=O)c1ccccc1 | 250 | –
O=C(O)[C@@H]1CCCN1C(=O)[C@@H]1CCC[C@@H]1S | 19.5 | Reduction [3]: -22%; SBP decrease (Canis familiaris [2]): <10%; Change in ACE response [5]: -41%
O=C(O)[C@@H]1CCCN1C(=O)[C@@H]1CCC[C@H]1S | 1.11 | Reduction [3]: -42%; SBP decrease (Canis familiaris [2]): -21%; SBP decrease (Canis familiaris [4]): -18%; Change in ACE response [5]: -75%
O=C(O)[C@@H]1CCCN1C(=O)[C@H]1CCC[C@H]1S | 206 | –
